Bioassay records: PubChem BioAssay, several laboratories
Rce1 inh: inhibitors of yeast Ras-converting enzyme. Q03530. yeast membranes, quenched prenylated peptide cleavage fluorescence. calls only. 290,000 compounds, 0.27% hits. AID 2563;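 active = fall in fluorescence gain of 50% or more versus controls, with final raw signal at or below 3038400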
Target sequence (Q03530 whole entry, looked up): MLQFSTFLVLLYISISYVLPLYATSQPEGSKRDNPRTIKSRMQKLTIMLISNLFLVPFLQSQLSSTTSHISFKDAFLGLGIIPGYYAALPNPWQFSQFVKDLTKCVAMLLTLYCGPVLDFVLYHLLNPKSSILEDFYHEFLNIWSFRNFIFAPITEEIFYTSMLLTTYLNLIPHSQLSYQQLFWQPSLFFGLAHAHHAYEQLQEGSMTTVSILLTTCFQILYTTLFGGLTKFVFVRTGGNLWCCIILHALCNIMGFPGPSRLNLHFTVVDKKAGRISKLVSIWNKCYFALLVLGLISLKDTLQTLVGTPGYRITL
Platelet DG rel: platelet dense granule release activity; human platelet-rich plasma, SFLLRN dense granule ATP release, luminescence; inhibition, %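 (compounds screened at 7.5 µM in platelet-rich plasma)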; 300,000 compounds, 0.22% hits; AID 1663;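 active = mean replicate score, as percent of positive control, at or above 50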
VLA-4 inh: inhibition in a human VLA-4 binding assay | inhibition, % (about 7 µM as worked out from the volumes in the protocol) | VLA-4 expressing cells, ligand binding flow cytometry | 330,000 compounds, 0.2% hits | AID 2557; in the data active = inhibition above about 50%
TAAR1 antag: human TAAR1 antagonism; Q96RJ0; CHO RD-HGA16 TAAR1, Fluo-8 calcium fluorescence, antagonist; inhibition, % at 3 µM; 360,000 compounds, 1.5% hits; AID 624466;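 active = inhibition above a per-plate cutoff, the mean inhibition of test compounds on that plate plus 3 SD, cut at about 49% in these data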
Target sequence (Q96RJ0 whole entry, looked up): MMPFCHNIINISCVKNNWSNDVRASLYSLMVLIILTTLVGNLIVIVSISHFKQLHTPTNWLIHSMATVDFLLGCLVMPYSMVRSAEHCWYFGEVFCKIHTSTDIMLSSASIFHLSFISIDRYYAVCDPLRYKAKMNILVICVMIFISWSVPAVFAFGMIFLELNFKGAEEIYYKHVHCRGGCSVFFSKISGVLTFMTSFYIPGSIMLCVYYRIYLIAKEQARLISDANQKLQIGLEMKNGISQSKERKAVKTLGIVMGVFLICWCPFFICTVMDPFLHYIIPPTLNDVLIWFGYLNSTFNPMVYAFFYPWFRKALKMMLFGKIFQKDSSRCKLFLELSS
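Assay system: RD-HGA16 CHO cells with stable hTAAR1 and Gα16 / Reagent: EC80 β-phenethylamine stimulus / Doses: 3 µM, single point / Timing: dye loading 75 min at 37 °C, then 30 min room temperature / Measured by: Fluo-8 intracellular calcium dye fluorescence, real-time kinetic reads / Controls: vehicle wells and EC80 agonist wells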
TAAR1 ag: agonists of human TAAR1; CHO RD-HGA16 TAAR1, Fluo-8 calcium fluorescence; vehicle wells 0%, saturating PEA agonist 100%; activation, % at 3 µM; 360,000 compounds, 0.99% hits;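 active = activation above the mean activation of all test compounds in the run plus 3 SD, cut at about 38% in these data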
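test system = CHO RD-HGA16 cells carrying human TAAR1 plus Gα16 | schedule = 17-24 h seeding, 75 min 37 °C dye, 30 min RT | compound dosing = 3 µM single concentration | control set = DMSO and PEA EC100 | replicates = n 1 | signal = Fluo-8 fluorescence, 5 s baseline then 140 s kinetic read | measure = percent activation vs PEA EC100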
Hits are given with their value; n = inactive; x = no result shown; + = active, no number; ! = a repeat was not active. In the library only some 2.6% were active in any assay of this set; here they are far more common.

SMILES	Rce1 inh	Platelet DG rel	VLA-4 inh	TAAR1 antag	TAAR1 ag
S=C(CN1CCCC1=S)NCCc1ccccc1	x	n	n	n	40.0
CC(C)Cc1ccc(-c2cc3nc(NCCc4ccc(S(N)(=O)=O)cc4)ccn3n2)cc1	x	x	x	67.3	n
COC(=O)[C@]12CCCCC=C1N(Cc1ccccc1)C(=O)[C@H](CC(=O)N1CCC(c3ccccc3)CC1)C2	x	x	x	53.8	n
CN(C)S(=O)(=O)c1ccc(C(=O)N2CC(=O)Nc3ccc(F)cc3C2c2ccc(F)cc2)cc1 (centres undefined)	n	n	n	n	n
c1ccc(N2CCN(c3nc4cc5c(cc4s3)OCO5)CC2)cc1	n	n	n	n	n
O=C(Nc1ccc(Oc2ccccc2)cc1)c1csc([C@@H]2O[C@H](CO)[C@@H](O)[C@H]2O)n1	x	x	x	59	n
COc1cc(C(=O)Oc2cccc(/C=N/NC(=O)c3cc(C)[nH]n3)c2)cc(OC)c1OC	n	n	n	56	n
Cc1ccc(/C=C/C(=O)O)cc1S(=O)(=O)N1CCCCC1	n	65	n	n	n
CC1(C(=O)Nc2ccc3c(c2)OCCO3)CN(S(C)(=O)=O)CC(=O)N1CCCn1ccnc1 (centres undefined)	x	x	x	n	n
Nc1nnnn1/N=C/c1ccccc1OCc1ccc(Cl)cc1Cl	+	n	n	n	n
Cc1ccc(S(=O)(=O)CC(=O)Nc2cccc(C)n2)cc1	n	n	n	n	n
O=C(O)c1ccc(NS(=O)(=O)c2cc(Cl)sc2Cl)cc1	x	n	n	n	n
O=C(COC(=O)C1CC2C=CC1C2)Nc1cccc(S(=O)(=O)N2CCCCCC2)c1 (centres undefined)	n	n	n	68	n
O=C(Nc1ccc(Cc2ccncc2)cc1)c1ccc(Cl)c([N+](=O)[O-])c1	n	n	n	74	n
COc1cc(/C=N/NC(=O)c2ccc(CSc3nc4ccccc4[nH]3)cc2)cc(OC)c1OC	n	n	n	52	n
Nc1cc(=O)[nH]c(SCC(=O)Nc2cccc(Cl)c2Cl)n1	n	n	n	n	n
CN(C)S(=O)(=O)c1cccc(NC(=O)COc2ccc(C(=O)c3ccccc3)cc2)c1	n	n	n	50.6	n
CCOC(=O)C1(CCOC)CCN(C(=O)c2sccc2C)CC1	+	n	n	n	n
O=[N+]([O-])c1ccc(Nc2ccc(F)cc2)nc1	n	n	n	n	n
CCC(C)Sc1cccc(-c2nc3cc(C)ccn3c2NCc2ccccc2)c1 (centres undefined)	n	n	n	77.5!	n
CC(Sc1nnnn1C1CCCC1)C(=O)Nc1cccc(S(=O)(=O)N2CCOCC2)c1 (centres undefined)	x	x	n	n	n
CC(C)NCc1cc(Br)ccc1OCc1ccccc1	n	n	n	n	43
CCn1nnnc1NC(=O)c1cccc(OC)c1	x	n	n	n	n
CC(OC(=O)c1ccccc1Br)C(=O)Nc1nc(-c2cccc([N+](=O)[O-])c2)cs1 (centres undefined)	n	n	n	n	n
CC(C)C[C@H]1CN=C(Nc2ccccc2)N1CCCCc1ccccc1	n	n	n	n	42
SMILES	Rce1 inh	Platelet DG rel	VLA-4 inh	TAAR1 antag	TAAR1 ag
C#CCn1c(O)c(N=NC(=O)C(O)c2ccccc2)c2ccccc21 (centres undefined)	n	n	n	n	n
COc1ccccc1N1CCN(C2CCCN(C(=O)Cn3cccn3)C2)CC1 (centres undefined)	n	n	n	n	n
CN(c1ccccc1)S(=O)(=O)c1cccc(NC(=O)COc2ccccc2)c1	x	x	n	52.8	n
CCOc1cc(OCC)cc(C(=O)N2CCC[C@H]2C(=O)N2CCC[C@H]2C(=O)NCc2ccncc2)c1	x	x	x	n	n
C/C(=N\Nc1ccc(S(=O)(=O)N2CCCCC2)cn1)c1cccc(Br)c1	x	x	n	n	n
O=C(Nc1nc2ccccc2s1)C1c2ccccc2Oc2ccccc21	n	n	n	n	n
Cc1ccccc1OCC(=O)Nn1c(COc2ccccc2)nc2ccccc2c1=O	n	n	n	n	n
CSc1ccccc1NC(=O)CN(C)C(=O)C1CC(=O)N(C(C)c2ccccc2)C1 (centres undefined)	x	x	n	n	n
CC[C@H](C)[C@H]1O[C@]2(CC[C@@H]1C)C[C@@H]1C[C@@H](CC=C(C)[C@@H](O[C@H]3C[C@H](OC)[C@@H](O[C@H]4C[C@H](OC)[C@@H](O)[C@H](C)O4)[C@H](C)O3)[C@@H](C)C=CC=C3CO[C@@H]4[C@H](O)C(C)=C[C@@H](C(=O)O1)[C@]34O)O2	x	x	n	x	x
Cc1ccc2c(C)c(C(=O)Nc3cccnc3)oc2c1C	x	x	x	n	n
O=C(Nc1ccc2c(c1)OCO2)C1CCCN1C(=O)Nc1ccccc1 (centres undefined)	n	n	n	n	n
Cc1cc(C)n2cc(CSCc3ccco3)nc2n1	n	n	n	n	n
c1ccc(CN2CCC3CC2c2c3cccc2N2CCOCC2)cc1 (centres undefined)	x	x	x	n	n
c1ccc(CCN(Cc2ccccc2)Cc2nc(C3CC3)no2)cc1	n	n	n	n	38
COc1ccc(CCNC(=O)/C=C/C(=O)O)cc1OC	n	n	n	n	41
C/C=C(/C)C(=O)OC1c2c(ccc3ccc(=O)oc23)OC(C)(C)C1OC(C)=O (centres undefined)	n	n	n	n	46
CCN(C(=O)COC(=O)CCOc1ccc(C(C)(C)C)cc1)c1c(N)n(Cc2ccccc2)c(=O)[nH]c1=O	x	x	x	n	n
COc1cc(F)cc(-c2ccc3c(c2)c(-c2cccs2)c(-c2cc(OC)cc(OC)c2)n3C)c1	x	x	n	n	50
Cc1noc(C)c1COc1ccc(C(=O)OCC(=O)N2c3ccccc3NC(=O)C2(C)C)cc1	n	n	n	67	n
O=C(Nc1ccccc1)c1cccc(S(=O)(=O)NCc2ccco2)c1	n	n	n	n	n
c1ccc(CNc2c(-c3cccc(SC4CCCCC4)c3)nc3ccccn23)cc1	x	x	n	54.6	n
CCOc1ccc(S(=O)(=O)N2CCOCC2)cc1NC(=O)CSCc1ccc(C)cc1	x	x	n	n	n
O=C(NC1CCCC1)C(c1cccnc1)N(C(=O)c1csnn1)c1ccc(F)cc1 (centres undefined)	n	n	n	n	n
Cc1c(C(=O)N2CCCCC2)c(S(=O)(=O)N(C)Cc2ccccc2)c(C)n1C	n	55.7	n	n	n
O=C(Nc1ccccc1-c1nc2ccccc2[nH]1)c1ccc(N2C(=O)CCC2=O)cc1	+	n	n	50.4	n
CN(c1ccccc1)S(=O)(=O)c1cccc(NC(=O)CCNC(=O)c2ccccc2)c1	x	x	n	53.8	n
O=C1C/C(=C/NCc2ccccc2)C(=O)N1	x	x	n	n	n
Cc1cccc(N(CC(=O)NC2CCCC2)C(=O)CCC(=O)Nc2nc(C)cs2)c1	n	n	n	n	n
